Experimental data from ChEMBL document CHEMBL5034020, “Self-Masked Aldehyde Inhibitors: A Novel Strategy for Inhibiting Cysteine Proteases” (J Med Chem, 2021).
Activity calls are given as the source filed them. No cut-off for these calls is given here. Residues, ends and D or L forms follow the SMILES beside them. *: point of attachment. Cbz = O=C(OCc1ccccc1)*

Columns and labels:
[1] = test system: Trypanosoma brucei brucei; assay: Antitrypanosomal activity against bloodstream form of Trypanosoma brucei brucei measured after 3 to 4 days by Z2 coulter counter based analysis; assay type: functional, organism-based
How it was run: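 Bloodstream-form T. b. brucei SM427 grown at 37 °C in HM1–9 with 10% FBS and penicillin–streptomycin, seeded at ~1×10⁶ cells. Inhibitor at 0.5–20 μM final (DMSO <1%). Cultures diluted daily to stay in log phase, with inhibitor re-added each time. Cells counted with a Coulter counter.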

[2] = target: Cruzipain (Trypanosoma cruzi) (UniProt P25779); assay: Reversible inhibition of Trypanosoma cruzi cruzain using Cbz-Phe-Arg-AMC as substrate assessed as enzyme recovery at 10 fold >apparent Ki preincubated for 2 hrs followed by 100-fold dilution in presence of substrate by rapid dilution assay relative to control; design: scale not given: the % may be the effect or the level left
Chain of Cruzipain (Trypanosoma cruzi) (P25779 123-467 limits assumed): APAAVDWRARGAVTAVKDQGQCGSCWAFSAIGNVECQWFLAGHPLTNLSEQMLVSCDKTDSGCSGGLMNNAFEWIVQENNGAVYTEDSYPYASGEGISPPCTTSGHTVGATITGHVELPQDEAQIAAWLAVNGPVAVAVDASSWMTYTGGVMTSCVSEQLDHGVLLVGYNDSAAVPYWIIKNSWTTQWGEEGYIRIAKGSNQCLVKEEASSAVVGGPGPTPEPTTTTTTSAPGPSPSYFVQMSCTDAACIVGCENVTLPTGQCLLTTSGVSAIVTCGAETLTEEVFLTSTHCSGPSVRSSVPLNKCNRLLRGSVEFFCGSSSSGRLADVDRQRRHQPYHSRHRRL

[3] = target: Cruzipain (Trypanosoma cruzi) (UniProt P25779); assay: Reversible inhibition of Trypanosoma cruzi cruzain using Cbz-Phe-Arg-AMC as substrate at 0.1 times apparent Ki preincubated for 2 hrs followed by 100-fold dilution in presence of substrate by rapid dilution assay relative to control
Trypanosoma cruzi = assay: Antitrypanosomal activity against Trypanosoma cruzi infected in mouse C2C12 cells incubated for 2 days by DAPI staining based microscopic analysis; assay type: functional, organism-based; settings: C2C12, 48 h
How it was run: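 Inhibitor added as 3-fold serial dilutions, top 40 μM (typically 0.02–40 μM), 2 days at 37 °C. Fixed with 2% PFA in PBS, stained with 5 μg/mL DAPI for >30 min in the dark, then imaged to count parasites and host cells.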

C2C12 = assay: Cytotoxicity against mouse C2C12 cells assessed as reduction in cell viability at up to 40 uM; assay type: cell-based
Cruzipain = Cruzipain (Trypanosoma cruzi, UniProt P25779); assay: Time dependent inhibition of Trypanosoma cruzi cruzain using Cbz-Phe-Arg-AMC as substrate assessed as inhibition constant for EI complex measured for 0.5 to 1 hr by fluorescence based analysis
Chain of Cruzipain (P25779 whole entry): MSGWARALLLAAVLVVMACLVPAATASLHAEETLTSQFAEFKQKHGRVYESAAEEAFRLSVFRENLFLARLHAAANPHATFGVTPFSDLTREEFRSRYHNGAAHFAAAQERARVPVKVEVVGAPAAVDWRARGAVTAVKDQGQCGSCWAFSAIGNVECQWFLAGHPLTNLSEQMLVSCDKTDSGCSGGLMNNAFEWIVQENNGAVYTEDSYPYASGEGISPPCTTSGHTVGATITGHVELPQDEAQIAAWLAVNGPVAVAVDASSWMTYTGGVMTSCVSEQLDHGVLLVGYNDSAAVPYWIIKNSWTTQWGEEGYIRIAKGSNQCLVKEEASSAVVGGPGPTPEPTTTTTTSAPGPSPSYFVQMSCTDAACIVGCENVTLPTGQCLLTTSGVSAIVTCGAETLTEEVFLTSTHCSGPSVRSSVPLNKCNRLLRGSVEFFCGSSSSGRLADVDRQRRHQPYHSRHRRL

Cytochrome P450 2D6 = Cytochrome P450 2D6 (Homo sapiens, UniProt P10635); assay: Metabolic stability of the compound assessed as CYP2D6 (unknown origin)-mediated conversion to N-((2S)-1-((3S)-2-hydroxychroman-3-ylamino)-1-oxo-3-phenylpropan-2-yl)-4-methylpiperazine-1-carboxamide measured up to 4 hrs in presence of NADPH-regenerating system; assay type: ADME
Chain of Cytochrome P450 2D6 (P10635 whole entry): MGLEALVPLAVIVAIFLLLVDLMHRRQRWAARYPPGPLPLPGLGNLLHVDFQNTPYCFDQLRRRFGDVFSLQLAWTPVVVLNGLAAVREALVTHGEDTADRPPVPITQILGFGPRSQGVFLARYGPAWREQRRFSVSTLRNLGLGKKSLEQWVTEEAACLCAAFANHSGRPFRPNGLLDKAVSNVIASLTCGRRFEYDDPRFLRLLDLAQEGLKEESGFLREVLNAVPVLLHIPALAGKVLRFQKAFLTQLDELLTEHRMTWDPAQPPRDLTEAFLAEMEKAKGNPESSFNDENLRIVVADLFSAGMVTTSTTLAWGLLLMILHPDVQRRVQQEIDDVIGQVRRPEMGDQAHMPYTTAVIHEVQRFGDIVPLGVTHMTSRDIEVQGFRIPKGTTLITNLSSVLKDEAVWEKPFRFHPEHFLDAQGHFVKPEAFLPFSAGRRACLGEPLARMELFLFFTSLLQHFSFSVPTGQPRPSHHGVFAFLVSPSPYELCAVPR

Cytochrome P450 3A4 = Cytochrome P450 3A4 (Homo sapiens, UniProt P08684); assay: Metabolic stability of the compound assessed as CYP3A4 (unknown origin)-mediated conversion to N-((2S)-1-((3S)-2-hydroxychroman-3-ylamino)-1-oxo-3-phenylpropan-2-yl)-4-methylpiperazine-1-carboxamide measured up to 4 hrs in presence of NADPH-regenerating system; assay type: ADME
Chain of Cytochrome P450 3A4 (P08684 whole entry): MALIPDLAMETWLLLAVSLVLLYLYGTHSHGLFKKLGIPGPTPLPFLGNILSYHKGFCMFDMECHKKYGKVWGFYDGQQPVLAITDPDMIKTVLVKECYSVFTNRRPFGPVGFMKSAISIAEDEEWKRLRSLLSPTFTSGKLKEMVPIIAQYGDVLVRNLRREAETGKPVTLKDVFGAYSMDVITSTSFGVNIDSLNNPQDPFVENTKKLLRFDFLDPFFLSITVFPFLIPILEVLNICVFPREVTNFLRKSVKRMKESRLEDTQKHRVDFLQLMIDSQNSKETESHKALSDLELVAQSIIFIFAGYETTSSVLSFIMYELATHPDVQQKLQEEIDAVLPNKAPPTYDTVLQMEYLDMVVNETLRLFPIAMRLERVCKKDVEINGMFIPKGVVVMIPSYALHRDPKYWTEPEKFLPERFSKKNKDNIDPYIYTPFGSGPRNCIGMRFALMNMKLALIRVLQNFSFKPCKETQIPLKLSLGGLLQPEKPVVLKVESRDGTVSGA

Cytochrome P450 2C9 = Cytochrome P450 2C9 (Homo sapiens, UniProt P11712); assay: Metabolic stability of the compound assessed as CYP2C9 (unknown origin)-mediated conversion to N-((2S)-1-((3S)-2-hydroxychroman-3-ylamino)-1-oxo-3-phenylpropan-2-yl)-4-methylpiperazine-1-carboxamide measured up to 4 hrs in presence of NADPH-regenerating system; assay type: ADME
Chain of Cytochrome P450 2C9 (P11712 whole entry): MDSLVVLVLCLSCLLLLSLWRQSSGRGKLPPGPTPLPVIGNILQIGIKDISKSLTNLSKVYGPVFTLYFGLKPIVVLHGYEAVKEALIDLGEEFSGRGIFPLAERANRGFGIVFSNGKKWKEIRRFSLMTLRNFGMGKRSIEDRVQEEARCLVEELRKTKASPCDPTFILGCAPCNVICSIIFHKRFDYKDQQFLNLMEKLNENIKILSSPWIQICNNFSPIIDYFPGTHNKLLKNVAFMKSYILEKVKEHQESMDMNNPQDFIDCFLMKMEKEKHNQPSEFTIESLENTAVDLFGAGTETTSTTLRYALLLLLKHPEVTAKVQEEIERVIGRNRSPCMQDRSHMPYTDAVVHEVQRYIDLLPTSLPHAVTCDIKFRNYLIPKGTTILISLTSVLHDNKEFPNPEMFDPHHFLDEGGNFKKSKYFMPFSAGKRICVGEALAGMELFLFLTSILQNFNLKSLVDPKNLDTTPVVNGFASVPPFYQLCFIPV

[4] = Chemical stability of the compound in NMR buffer in absence of DTT assessed as phenylhydrazone formation at 0.2 mM incubated for 2 hrs in presence of 1 M phenyl hydrazine by UV absorbance based analysis; assay type: physicochemical; settings: 200 µM
How it was run: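 0.2 mM compound treated with 1 mM phenylhydrazine final (added from a 1 M stock) in NMR buffer lacking DTT, with a DMSO control. Phenylhydrazone formation followed continuously by UV absorbance at 282 nm for 2 h.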

[5] = target: Cruzipain (Trypanosoma cruzi) (UniProt P25779); assay: Time dependent inhibition of Trypanosoma cruzi cruzain using Cbz-Phe-Arg-AMC as substrate measured after >= 20 mins; settings: time min >=20, TDE = time-dependent effect
How it was run: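 Started by adding cruzain to 0.2 nM. Fluorescence (ex 360 / em 460 nm) followed for 20–60 min.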

[6] = target: Cruzipain (Trypanosoma cruzi) (UniProt P25779); assay: Binding affinity to Trypanosoma cruzi cruzain assessed as covalent bond formation between compound and Cys25 residue by 2D HSQC NMR spectroscopy analysis
How it was run: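 ¹³C-labelled lactol diluted from a 10 mM DMSO-d6 stock into NMR buffer. Control at 0.6 mM; sample at 0.4 mM with 0.44 mM freshly SEC-purified cruzain. ¹H-¹³C HSQC recorded at 800 MHz and 25 °C, with a spectrum acquired after 1 h with enzyme.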

[7] = target: Cruzipain (Trypanosoma cruzi) (UniProt P25779); assay: Binding affinity to Trypanosoma cruzi cruzain assessed as formation of enzyme-inhibitor adducts by measuring mass changes by mass spectrometric analysis
[8] = target: Cruzipain (Trypanosoma cruzi) (UniProt P25779); assay: Reversible inhibition of Trypanosoma cruzi cruzain using Cbz-Phe-Arg-AMC as substrate assessed as enzyme recovery preincubated for 2 hrs followed by 100-fold dilution in presence of substrate by rapid dilution assay
[9] = Stability of the compound in buffer at pH 7.5 assessed as conversion to N-((2S)-1-((3S)-2-hydroxychroman-3-ylamino)-1-oxo-3-phenylpropan-2-yl)-4-methylpiperazine-1-carboxamide by measuring half life by LC-MS analysis; assay type: physicochemical
[10] = target: Cruzipain (Trypanosoma cruzi) (UniProt P25779); assay: Time dependent inhibition of Trypanosoma cruzi cruzain using Cbz-Phe-Arg-AMC as substrate assessed as association rate constant for EI complex measured over 30 mins
[11] = Selectivity index, ratio of EC50 for antitrypanosomal activity against bloodstream form of Trypanosoma brucei brucei measured after 3 to 4 days by Z2 coulter counter based analysis to Ki for time dependent inhibition of Trypanosoma cruzi cruzain using Cbz-Phe-Arg-AMC as substrate assessed as inhibition constant for EI complex measured for 0.5 to 1 hr by fluorescence based analysis; assay type: toxicity
Liver carboxylesterase = target: T1, Liver carboxylesterase (Sus scrofa, UniProt Q29550); assay: Stability of the compound in buffer at pH 7.5 assessed as porcine esterase-mediated compound degradation measured over 3 hrs by LC-MS analysis; assay type: ADME; settings: pig, read-out: Drug degradation
T1 sequence (Q29550 whole entry): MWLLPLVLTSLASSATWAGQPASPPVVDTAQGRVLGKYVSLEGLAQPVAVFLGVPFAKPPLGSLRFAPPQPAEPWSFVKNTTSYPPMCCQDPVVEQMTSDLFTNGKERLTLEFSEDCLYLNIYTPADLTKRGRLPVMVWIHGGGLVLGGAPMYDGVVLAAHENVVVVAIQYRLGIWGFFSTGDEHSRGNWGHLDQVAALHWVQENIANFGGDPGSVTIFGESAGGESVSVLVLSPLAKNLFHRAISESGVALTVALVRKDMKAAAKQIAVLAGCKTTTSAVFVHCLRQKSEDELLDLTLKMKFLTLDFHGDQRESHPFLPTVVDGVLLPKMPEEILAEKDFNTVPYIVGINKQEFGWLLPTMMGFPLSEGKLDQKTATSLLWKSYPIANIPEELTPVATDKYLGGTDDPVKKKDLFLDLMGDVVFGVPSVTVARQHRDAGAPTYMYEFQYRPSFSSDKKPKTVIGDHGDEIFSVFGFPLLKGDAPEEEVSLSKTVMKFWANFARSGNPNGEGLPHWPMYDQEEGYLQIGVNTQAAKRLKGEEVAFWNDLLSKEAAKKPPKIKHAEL
How it was run: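 Prodrugs at 2 mM in cruzain assay buffer (pH 7.5, 10% DMSO) with porcine liver esterase at 40 U/mL, shaken at 37 °C. Controls without esterase and buffer only. Aliquots taken at 0–300 min and quenched with MeCN, then the supernatant analysed by HPLC–MS with detection at 270 nm.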

Procathepsin L = Procathepsin L (Homo sapiens, UniProt P07711); assay: Inhibition of human Cathepsin L
Chain of Procathepsin L (P07711 whole entry): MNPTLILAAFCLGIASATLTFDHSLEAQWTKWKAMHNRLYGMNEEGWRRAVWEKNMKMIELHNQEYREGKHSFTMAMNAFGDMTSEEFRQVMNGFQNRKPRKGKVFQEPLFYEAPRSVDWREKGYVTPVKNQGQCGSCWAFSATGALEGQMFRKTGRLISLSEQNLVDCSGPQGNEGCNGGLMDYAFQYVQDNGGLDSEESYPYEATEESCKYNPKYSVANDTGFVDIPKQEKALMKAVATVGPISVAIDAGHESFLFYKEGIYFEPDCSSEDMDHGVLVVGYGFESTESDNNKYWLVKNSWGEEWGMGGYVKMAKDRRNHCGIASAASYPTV

SARS-CoV-2 = assay: Antiviral activity against SARS-CoV-2 infected in human A549 cells transfected with ACE2 assessed as virus-induced cytopathic effect incubated for 4 days by microscopic analysis; assay type: functional, organism-based; settings: Severe acute respiratory syndrome coronavirus 2, A549, 96 h
[12] = Inhibition of SARS-CoV-2 3CLpro using ACC-SAVLQSGFRK(DNP)-NH2 as substrate assessed as inhibition constant measured for 0.5 to 1 hr by fluorescence based analysis; design: species or system Severe acute respiratory syndrome coronavirus 2

| SMILES | EC50 [1] | Activity [2] | inhibition [3] | EC50 (Trypanosoma cruzi) | Activity (C2C12) | Ki (Cruzipain) | further results |
| --- | --- | --- | --- | --- | --- | --- | --- |
| COC(=O)c1ccc2c(c1)C[C@H](NC(=O)[C@H](Cc1ccccc1)NC(=O)OCc1ccccc1)C(O)O2 (stereo partly specified) | 4 µM | 91% | 9% | 3.5 µM | Non-Toxic | 0.018 µM |  |
| O=C(Cn1ccnc1[N+](=O)[O-])NCc1ccccc1 [BENZNIDAZOLE] |  |  |  | 4 µM |  |  |  |
| CC(C)OC1Oc2ccccc2C[C@@H]1NC(=O)[C@H](Cc1ccccc1)NC(=O)N1CCN(C)CC1 (stereo partly specified) | 14 µM |  |  |  | Non-Toxic | > 5 µM | Stability (Cytochrome P450 2D6): Stable; Stability (Cytochrome P450 3A4): Stable; Stability (Cytochrome P450 2C9): Stable |
| COc1ccccc1C[C@@H](C=O)NC(=O)[C@H](Cc1ccccc1)NCC(=O)OCc1ccccc1 |  |  |  |  |  | 0.022 µM |  |
| O=C(N[C@@H](Cc1ccccc1)C(=O)N[C@H]1Cc2cc(Cl)ccc2OC1O)OCc1ccccc1 (stereo partly specified) | 5.8 µM | 91% | 9% |  | Non-Toxic | 0.074 µM |  |
| CN1CCN(C(=O)N[C@@H](Cc2ccccc2)C(=O)N[C@H]2Cc3ccccc3OC2O)CC1 (stereo partly specified) | 0.6 µM |  |  | > 20 µM | Non-Toxic | 0.047 µM | Stability [4]: Stable; inhibition [5]: Tde; Activity [6]: Active; Activity [7]: Active; Activity [8]: inactive |
| CCC(=O)OC1Oc2ccccc2C[C@@H]1NC(=O)[C@H](Cc1ccccc1)NC(=O)N1CCN(C)CC1 (stereo partly specified) | 3.1 µM |  |  |  | Non-Toxic | > 5 µM | t1/2 [9]: 24 min |
| O=C[C@H](Cc1ccccc1)NC(=O)[C@H](Cc1ccccc1)NC(=O)OCc1ccccc1 (Cbz-Phe-Phe-aldehyde) | 3.3 µM |  |  | 0.5 µM | Toxic | 0.00044 µM | Ka [10]: 7.6 10^-4/s; Activity [8]: inactive; Ratio [11]: 7500 |
| CC(=O)OC1Oc2ccccc2C[C@@H]1NC(=O)[C@H](Cc1ccccc1)NC(=O)N1CCN(C)CC1 (stereo partly specified) | 3.7 µM |  |  | 13 µM | Non-Toxic | 1 µM | t1/2 [9]: 48 min; metabolised at 3 h (Liver carboxylesterase): 10% |
| CC(C)[C@H](NC(=O)OCc1ccccc1)C(=O)N[C@@H](CC1CCCCC1)C(=O)N[C@H](C=O)Cc1ccc[nH]c1=O |  |  |  |  |  |  | Ki (Procathepsin L): 0.053 µM; EC50 (SARS-CoV-2): 5 µM; Ki [12]: 0.009 µM |
| CC(C)C(=O)OC1Oc2ccccc2C[C@@H]1NC(=O)[C@H](Cc1ccccc1)NC(=O)N1CCN(C)CC1 (stereo partly specified) | 4 µM |  |  | 10 µM | Non-Toxic | > 5 µM | t1/2 [9]: 16 min |
| O=C(CN[C@@H](Cc1ccccc1)C(=O)N[C@H](CO)Cc1ccccc1O)OCc1ccccc1 |  |  |  |  |  | > 10 µM |  |
| CN1CCN(C(=O)N[C@@H](Cc2ccccc2)C(=O)N[C@H](/C=C/S(=O)(=O)c2ccccc2)CCc2ccccc2)CC1 [K-777] |  |  |  | 0.04 µM | Toxic |  |  |
| CN1CCN(C(=O)N[C@@H](Cc2ccccc2)C(=O)N[C@H](C=O)CCc2ccccc2)CC1 |  |  |  |  |  |  | Stability [4]: Unstable; inhibition [5]: Tde; Activity [8]: inactive |
| O=C(N[C@@H](Cc1ccccc1)C(=O)N[C@H]1Cc2cc(F)ccc2OC1O)OCc1ccccc1 (stereo partly specified) | 2.7 µM | 91% | 9% | 3.5 µM | Non-Toxic | 0.048 µM | Activity [7]: Active |
| CCOC1Oc2ccccc2C[C@@H]1NC(=O)[C@H](Cc1ccccc1)NC(=O)N1CCN(C)CC1 (stereo partly specified) | 12 µM |  |  |  | Non-Toxic | > 5 µM | Stability (Cytochrome P450 2D6): Stable; Stability (Cytochrome P450 3A4): Stable; Stability (Cytochrome P450 2C9): Stable |
| COc1ccc2c(c1)C[C@H](NC(=O)[C@H](Cc1ccccc1)NC(=O)OCc1ccccc1)C(O)O2 (stereo partly specified) | 2.6 µM | 91% | 9% |  | Non-Toxic | 0.35 µM |  |
| CN1CCN(C(=O)N[C@@H](Cc2ccccc2)C(=O)N[C@@H]2Cc3ccccc3C[C@H]2O)CC1 (mixture of isomers) |  |  |  |  |  | > 100 µM |  |
| Cc1ccc2c(c1)C[C@H](NC(=O)[C@H](Cc1ccccc1)NC(=O)OCc1ccccc1)C(O)O2 (stereo partly specified) | 0.5 µM | 91% | 9% | 5.7 µM | Non-Toxic |  | Activity [7]: Active |
| O=C(N[C@@H](Cc1ccccc1)C(=O)N[C@H]1Cc2ccccc2OC1O)OCc1ccccc1 (stereo partly specified) | 6.8 µM | 91% | 9% | 2.9 µM | Non-Toxic | 0.049 µM | Activity [7]: Active |
